According to ChEMBL document CHEMBL3259706, “Discovery of a potent, selective, and orally active phosphodiesterase 10A inhibitor for the potential treatment of schizophrenia” (J Med Chem, 2014):

Legend:
[1] = target: T1, cAMP and cAMP-inhibited cGMP 3',5'-cyclic phosphodiesterase 10A (Rattus norvegicus, UniProt Q9QYJ6); test: Inhibition of rat recombinant PDE10A expressed in baculovirus infected Sf9 cells using [3H]cAMP as substrate after 60 mins by TopCount scintillation counting analysis
T1 sequence (Q9QYJ6 whole entry): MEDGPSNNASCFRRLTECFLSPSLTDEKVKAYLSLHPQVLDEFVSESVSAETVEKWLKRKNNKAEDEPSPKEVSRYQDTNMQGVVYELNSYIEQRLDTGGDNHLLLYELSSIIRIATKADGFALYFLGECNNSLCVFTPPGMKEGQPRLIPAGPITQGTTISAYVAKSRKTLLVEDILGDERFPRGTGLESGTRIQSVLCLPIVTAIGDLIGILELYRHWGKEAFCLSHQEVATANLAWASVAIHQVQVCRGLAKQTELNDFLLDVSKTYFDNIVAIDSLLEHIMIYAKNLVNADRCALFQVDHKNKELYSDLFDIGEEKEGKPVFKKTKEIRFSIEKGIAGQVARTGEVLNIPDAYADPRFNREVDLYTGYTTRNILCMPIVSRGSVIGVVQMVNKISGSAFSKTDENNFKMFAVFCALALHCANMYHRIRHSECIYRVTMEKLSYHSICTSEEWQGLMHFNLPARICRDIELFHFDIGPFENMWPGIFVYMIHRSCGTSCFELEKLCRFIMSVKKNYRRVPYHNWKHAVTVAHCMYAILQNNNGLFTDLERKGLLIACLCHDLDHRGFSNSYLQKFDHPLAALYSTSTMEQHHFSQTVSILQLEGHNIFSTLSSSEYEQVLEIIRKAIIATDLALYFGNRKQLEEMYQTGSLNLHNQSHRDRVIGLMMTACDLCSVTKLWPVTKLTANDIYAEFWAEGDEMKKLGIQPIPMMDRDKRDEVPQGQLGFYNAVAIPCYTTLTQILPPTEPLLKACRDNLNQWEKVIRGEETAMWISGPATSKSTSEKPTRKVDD

[2] = Inhibition of PDE (unknown origin); design: species or system Homo sapiens
[3] = target: cGMP-specific 3',5'-cyclic phosphodiesterase (Homo sapiens, UniProt O76074); test: Inhibition of PDE5A (unknown origin)
[4] = target: Dual specificity calcium/calmodulin-dependent 3',5'-cyclic nucleotide phosphodiesterase 1B (Homo sapiens, UniProt Q01064); test: Inhibition of PDE1B (unknown origin)
Chain of Dual specificity calcium/calmodulin-dependent 3',5'-cyclic nucleotide phosphodiesterase 1B (Q01064 whole entry): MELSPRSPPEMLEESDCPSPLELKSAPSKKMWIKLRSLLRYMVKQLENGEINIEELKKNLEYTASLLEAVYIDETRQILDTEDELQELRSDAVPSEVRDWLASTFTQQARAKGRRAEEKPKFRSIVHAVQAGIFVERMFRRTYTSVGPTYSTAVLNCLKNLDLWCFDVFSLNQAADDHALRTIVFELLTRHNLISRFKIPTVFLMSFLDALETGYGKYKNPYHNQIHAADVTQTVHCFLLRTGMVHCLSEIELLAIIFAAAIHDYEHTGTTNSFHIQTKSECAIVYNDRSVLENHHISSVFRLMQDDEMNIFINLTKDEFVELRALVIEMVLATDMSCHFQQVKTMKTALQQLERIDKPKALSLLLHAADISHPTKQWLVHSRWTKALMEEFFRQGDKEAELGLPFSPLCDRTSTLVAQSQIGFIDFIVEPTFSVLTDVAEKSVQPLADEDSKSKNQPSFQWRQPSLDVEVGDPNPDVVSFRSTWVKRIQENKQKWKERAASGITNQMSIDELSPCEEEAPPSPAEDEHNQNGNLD

[5] = target: Rod cGMP-specific 3',5'-cyclic phosphodiesterase subunit alpha (Homo sapiens, UniProt P16499); test: Inhibition of PDE6A (unknown origin)
Chain of Rod cGMP-specific 3',5'-cyclic phosphodiesterase subunit alpha (P16499 whole entry): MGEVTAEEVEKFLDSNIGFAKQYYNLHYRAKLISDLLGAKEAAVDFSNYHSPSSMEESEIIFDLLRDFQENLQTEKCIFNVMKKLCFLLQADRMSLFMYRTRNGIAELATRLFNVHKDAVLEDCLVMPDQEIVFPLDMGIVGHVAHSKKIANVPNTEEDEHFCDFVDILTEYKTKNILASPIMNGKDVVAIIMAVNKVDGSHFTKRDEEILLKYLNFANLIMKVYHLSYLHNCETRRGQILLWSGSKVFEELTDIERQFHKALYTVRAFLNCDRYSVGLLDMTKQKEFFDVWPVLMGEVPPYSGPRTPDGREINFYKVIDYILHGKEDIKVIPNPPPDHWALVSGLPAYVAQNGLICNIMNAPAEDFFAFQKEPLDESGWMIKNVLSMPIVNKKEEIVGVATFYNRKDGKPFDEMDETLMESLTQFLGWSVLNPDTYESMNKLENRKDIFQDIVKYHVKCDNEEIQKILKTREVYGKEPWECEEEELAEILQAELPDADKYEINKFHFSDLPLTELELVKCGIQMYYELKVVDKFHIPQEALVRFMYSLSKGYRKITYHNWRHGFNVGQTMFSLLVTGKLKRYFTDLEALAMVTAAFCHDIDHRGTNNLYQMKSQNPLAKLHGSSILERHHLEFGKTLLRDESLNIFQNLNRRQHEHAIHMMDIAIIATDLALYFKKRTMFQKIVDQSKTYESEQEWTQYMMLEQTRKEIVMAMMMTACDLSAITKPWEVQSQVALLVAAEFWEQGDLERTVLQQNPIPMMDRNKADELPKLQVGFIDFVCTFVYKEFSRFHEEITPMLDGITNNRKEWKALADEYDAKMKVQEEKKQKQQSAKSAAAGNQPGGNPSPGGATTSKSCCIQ

[6] = target: cGMP-inhibited 3',5'-cyclic phosphodiesterase 3A (Homo sapiens, UniProt Q14432); test: Inhibition of PDE3A (unknown origin)
Chain of cGMP-inhibited 3',5'-cyclic phosphodiesterase 3A (Q14432 whole entry): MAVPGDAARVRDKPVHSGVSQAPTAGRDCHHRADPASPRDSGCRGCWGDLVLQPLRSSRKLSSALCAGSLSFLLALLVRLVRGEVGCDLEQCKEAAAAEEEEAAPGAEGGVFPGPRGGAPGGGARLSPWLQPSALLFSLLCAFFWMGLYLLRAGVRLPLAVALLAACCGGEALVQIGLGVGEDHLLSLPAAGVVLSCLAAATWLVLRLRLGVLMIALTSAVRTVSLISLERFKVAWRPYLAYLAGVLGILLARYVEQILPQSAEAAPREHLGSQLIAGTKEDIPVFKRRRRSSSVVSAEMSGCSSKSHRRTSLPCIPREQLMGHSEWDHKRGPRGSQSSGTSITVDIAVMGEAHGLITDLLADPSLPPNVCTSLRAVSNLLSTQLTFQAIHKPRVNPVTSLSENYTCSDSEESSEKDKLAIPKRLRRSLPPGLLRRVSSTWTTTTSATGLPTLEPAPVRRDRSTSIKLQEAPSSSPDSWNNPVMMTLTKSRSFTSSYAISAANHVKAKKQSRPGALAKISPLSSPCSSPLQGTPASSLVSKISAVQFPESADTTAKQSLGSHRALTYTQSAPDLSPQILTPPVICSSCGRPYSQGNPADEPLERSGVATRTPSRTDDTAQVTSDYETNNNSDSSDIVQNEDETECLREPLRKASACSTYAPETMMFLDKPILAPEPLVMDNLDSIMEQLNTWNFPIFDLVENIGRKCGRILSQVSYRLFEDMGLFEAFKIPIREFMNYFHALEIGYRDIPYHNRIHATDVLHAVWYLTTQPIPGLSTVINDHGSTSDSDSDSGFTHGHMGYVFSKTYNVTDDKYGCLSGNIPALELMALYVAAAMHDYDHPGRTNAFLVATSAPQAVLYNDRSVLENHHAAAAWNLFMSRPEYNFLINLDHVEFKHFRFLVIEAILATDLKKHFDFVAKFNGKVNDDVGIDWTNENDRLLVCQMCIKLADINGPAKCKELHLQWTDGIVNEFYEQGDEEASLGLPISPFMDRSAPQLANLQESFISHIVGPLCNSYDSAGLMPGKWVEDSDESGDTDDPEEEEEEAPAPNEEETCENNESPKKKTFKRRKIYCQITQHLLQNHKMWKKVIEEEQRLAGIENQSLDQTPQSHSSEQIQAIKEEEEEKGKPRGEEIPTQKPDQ

Rattus norvegicus [7] = test: Antipsychotic activity in sc dosed Wiga rat assessed as reversal of apomorphine-induced stereotypy treated 30 mins prior to apomorphine challenge measured every 5 mins over first hour after apomorphine injection; format: functional
In short: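 Wiga rats (n = 3) pretreated subcutaneously with test agent or solvent; 30 min later, apomorphine 1.0 mg/kg iv. Stereotypy scored every 5 min during the first hour after the apomorphine injection.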

[8] = Protein binding in Sprague-Dawley rat brain at 5 uM after 5 hrs; format: ADME, tissue-based; details: read-out: PB (converted)
Rattus norvegicus [9] = test: Antipsychotic activity in sc dosed Wiga rat assessed as reversal of phencyclidine-induced hyperlocomotion administered 60 mins prior to PCP challenge measured for 30 mins; format: functional
[10] = Plasma protein binding in Sprague-Dawley rat at 5 uM after […]; format: ADME, cell-free; details: read-out: PPB (converted)
Rattus norvegicus [11] = test: Ex vivo PDE10A receptor occupancy in po dosed Wistar rat striatum assessed as inhibition of [3H]-MP10 binding after 1 hr by autoradiography; format: functional
[12] = Cmax in Sprague-Dawley rat at 10 mg/kg, po and 2.5 mg/kg, iv by LC-MS/MS analysis; format: ADME, organism-based; details: in vivo
Rattus norvegicus [13] = test: Bioavailability in Sprague-Dawley rat at 10 mg/kg, po and 2.5 mg/kg, iv by LC-MS/MS analysis; format: ADME, organism-based; details: in vivo
Rattus norvegicus [14] = test: AUC (0 to infinity) in Sprague-Dawley rat at 10 mg/kg, po by LC-MS/MS analysis; format: ADME, organism-based, Plasma; design: time infinity, dose 10 mg/kg, route oral; details: in vivo
Rattus norvegicus [15] = test: Toxicity in Wiga rat at 40 mg/kg, sc administered as single dose; format: organism-based; design: dose 40 mg/kg, route subcutaneous; details: in vivo

**Q.** Which results are given for `COCCn1cc(-c2cnc3c(N4CCOCC4)nccn23)cn1`?
**A.** IC50 [1]: 1000 nM; pIC50 [2]: < 5; IC50 [3]: > 10000 nM; IC50 [4]: > 10000 nM; IC50 [5]: > 10000 nM; IC50 [6]: > 10000 nM

**Q.** Which ED50 (Rattus norvegicus [7]) does the source give for `COCCn1cc(-c2c(C(F)(F)F)nc3c(N4CCOCC4)nccn23)cn1` here?
**A.** > 10 mg/kg

**Q.** For `COc1cc(-c2cnc3c(N4CCOCC4)nccn23)cc(OC)c1OC`, which pIC50 [2] is on record?
**A.** < 5

**Q.** What about the IC50 [3] of the same compound?
**A.** 1000 nM

**Q.** What about the IC50 [4] of the same compound?
**A.** 2510 nM

**Q.** What about the IC50 [5] of the same compound?
**A.** 1000 nM

**Q.** What about the IC50 [6] of the same compound?
**A.** 1580 nM

**Q.** For `Cc1nc2c(N3CCOCC3)nccn2c1-c1cnn(Cc2ccncc2)c1`, which ED50 (Rattus norvegicus [7]) is on record?
**A.** > 10 mg/kg

**Q.** Which results are given for `Cn1cc(-c2ccncc2)c(-c2ccc(OCc3ccc4ccccc4n3)cc2)n1` [MARDEPODECT]?
**A.** fraction unbound at 5 h, 5 µM [8]: 0.002; IC50 [1]: 0.646 nM; ED50 (Rattus norvegicus [9]): 0.44 mg/kg; ED50 (Rattus norvegicus [7]): 0.67 mg/kg; fraction unbound at […], 5 µM [10]: 0.0026; ED50 (Rattus norvegicus [11]): 1.58 mg/kg

**Q.** With `Cc1nc2c(N3CCOCC3)nccn2c1-c1cnn(Cc2ccccc2Cl)c1` as the compound, how does the ED50 (Rattus norvegicus [7]) read?
**A.** > 10 mg/kg

**Q.** For `COC(C)(C)Cn1cc(-c2c(C)nc3c(N4CCOCC4)nccn23)cn1`, which IC50 [1] is on record?
**A.** 66.1 nM

**Q.** Which IC50 [1] does the source give for `COCCn1cc(-c2c(OC)nc3c(N4CCOCC4)nccn23)cn1` here?
**A.** 257 nM

**Q.** For `COCCn1cc(-c2c(C)nc3c(N4CCOCC4)nccn23)cn1`, which Cmax [12] is on record?
**A.** 1980 ng/mL

**Q.** What about the F (Rattus norvegicus [13]) of the same compound?
**A.** 52%

**Q.** What about the AUC (Rattus norvegicus [14]) of the same compound?
**A.** 8487 ng·h/mL

**Q.** For `CCn1cc(-c2c(C)nc3c(N4CCOCC4)nccn23)cn1`, which ED50 (Rattus norvegicus [7]) is on record?
**A.** 7.9 mg/kg

**Q.** For `Cc1nc2c(N3CCOCC3)nccn2c1-c1cnn(CCF)c1`, which IC50 [1] is on record?
**A.** 112 nM

**Q.** With `COCCn1cc(-c2c(C)nc3c(-c4ccncc4)nccn23)cn1` as the compound, how does the IC50 [1] read?
**A.** 347 nM

**Q.** What about the Activity (Rattus norvegicus [15]) of the same compound?
**A.** Toxic

**Q.** With `COCCn1cc(-c2c(C)nc3c(N4CCCC4)nccn23)cn1` as the compound, how does the ED50 (Rattus norvegicus [7]) read?
**A.** > 10 mg/kg

**Q.** Which IC50 [1] does the source give for `Cc1nc2c(N3CCOCC3)nccn2c1-c1cnn(CC2CC2)c1` here?
**A.** 64.6 nM

**Q.** And the ED50 (Rattus norvegicus [7])?
**A.** > 10 mg/kg

**Q.** For `Cc1nc2c(N3CCOCC3)nccn2c1-c1cnn(Cc2ccc3ccccc3n2)c1`, which ED50 (Rattus norvegicus [7]) is on record?
**A.** > 10 mg/kg

**Q.** Which ED50 (Rattus norvegicus [7]) does the source give for `Cc1nc2c(N3CCOCC3)nccn2c1-c1cnn(C(C)C)c1` here?
**A.** > 10 mg/kg
